Assay type in all cases: functional
Assay [1] deals with WiDr. The experiment in a line: Antiproliferative activity against human WiDr cells assessed as growth inhibition after 48 hrs by SRB assay. In outline: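 WiDr cells seeded at 20,000 cells/well after trypsinization into antibiotic-containing medium (trypan blue viability >97%). Culture at 37 °C, 5% CO₂ with foetal calf serum and 2 mM L-glutamine. Exposure to triplicate compound dilutions from DMSO stocks (0.25% v/v DMSO control) started day 1, lasting 48 h. Fixed with ice-cold 50% TCA, 60 min at 4 °C, then SRB, OD 492 nm background-subtracted.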
Background: The SRB assay estimates cell density from bound dye.

The test system of assay [2] is T47D. Put plainly: Antiproliferative activity against human T47D cells assessed as growth inhibition after 48 hrs by SRB assay. Put shortly:
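T-47D cells grown at 37 °C, 5% CO₂ in serum- and 2 mM L-glutamine-containing medium. Trypsinized, viability >97% by trypan blue, seeded at 15,000 cells/well. Compounds added day 1 in triplicate dilutions (DMSO vehicle 0.25% v/v as control) for 48 h. Cold 50% TCA fixation 60 min at 4 °C, SRB read at 492 nm with blank correction.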

Assay [3] deals with HeLa. The experiment in a line: Antiproliferative activity against human HeLa cells assessed as growth inhibition after 48 hrs by SRB assay. In outline:
(§1)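 Cells maintained at 37 °C, 5% CO₂ in medium with foetal calf serum and 2 mM L-glutamine. Trypsinized into antibiotic medium, >97% viable by trypan blue, plated at 10,000 cells/well. Triplicate dilutions from DMSO stocks (0.25% v/v DMSO control) added on day 1 for 48 h. TCA fixation (50%, 4 °C, 60 min), SRB stain, OD 492 nm corrected for medium-only blank.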

The subject of assay [4] is SW1573. Put plainly: Antiproliferative activity against human SW1573 cells assessed as growth inhibition after 48 hrs by SRB assay. As to conditions: SW1573, 48 h. Put shortly:
as §1

Assay [5] can be described thus: Antiproliferative activity against human HBL100 cells assessed as growth inhibition after 48 hrs by SRB assay. As to conditions: HBL-100, 48 h. Put shortly: as §1
Assay [6] relates to A549. The experiment in a line: Antiproliferative activity against human A549 cells assessed as growth inhibition after 48 hrs by SRB assay. The note with it: A549, 48 h. In outline: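 Cells kept in medium with foetal calf serum and 2 mM L-glutamine at 37 °C, 5% CO₂. Trypsinized, resuspended in penicillin/streptomycin medium, >97% trypan blue viability, seeded at 10,000 cells/well. Compounds from DMSO stocks (0.25% v/v DMSO control), triplicate dilutions, added day 1 for 48 h. Fixed with cold 50% TCA for 60 min at 4 °C, then SRB staining, OD 492 nm, background corrected.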

The GI50 is the concentration at which growth is held to half of that of the control. As to `COC(=O)[C@@]1(C)CCC=C2[C@@H]1CC[C@@H](C)[C@]2(C)Cc1c[nH]c2ccc(Br)cc12`, the GI50 in assay [1] worked out at 20 µM; in assay [2], 16 µM; in assay [3] it was 10 µM; in assay [4], 12 µM; in assay [5], 16 µM; in assay [6], 15 µM.

For `COC(=O)[C@@]1(C)CCC=C2[C@@H]1CC[C@@H](C)[C@]2(C)Cc1c[nH]c2ccc(F)cc12`, the GI50 in assay [1] was found to be 8 µM; in assay [2], 3.9 µM; in assay [3], 3.7 µM; in assay [4], 7.3 µM; in assay [5], 4.8 µM; in assay [6], 6.2 µM.

For the molecule `COC(=O)[C@@]1(C)CCC=C2[C@@H]1CC[C@@H](C)[C@]2(C)Cc1c[nH]c2ccc(OC)cc12`, the 50% growth inhibitory concentration (GI50) in assay [1] worked out at 5.7 µM; in assay [2], 3.7 µM; in assay [3], 1.2 µM; in assay [4], 1.3 µM; in assay [5], 2.1 µM; in assay [6] it was 2.2 µM.

As to `COC(=O)[C@@]1(C)CCC=C2[C@@H]1CC[C@@H](C)[C@]2(C)Cc1c[nH]c2ccc(C(F)(F)F)cc12`, the 50% growth inhibitory concentration (GI50) in assay [1] was 18 µM; in assay [2] it was 15 µM; in assay [3] it was 11 µM; in assay [4], 14 µM; in assay [5], 15 µM; in assay [6], 15 µM.

Turning to `COC(=O)[C@@]1(C)CCC=C2[C@@H]1CC[C@@H](C)[C@]2(C)Cc1c(C)[nH]c2ccccc12`, the concentration for 50% growth inhibition (GI50) worked out at 19 µM in assay [1]; 17 µM in assay [2]; 11 µM in assay [3]; 14 µM in assay [4]; 14 µM in assay [5]; 15 µM in assay [6].

As to `COC(=O)[C@@]1(C)CCC=C2[C@@H]1CC[C@@H](C)[C@]2(C)Cc1c(C)[nH]c2ccc(Br)cc12`, the concentration for 50% growth inhibition (GI50) in assay [1] came out at 15 µM; in assay [2], 16 µM; in assay [3] it was 11 µM; in assay [4] it was 14 µM; in assay [5], 15 µM; in assay [6], 15 µM.

Consider `COC(=O)[C@@]1(C)CCC=C2[C@@H]1CC[C@@H](C)[C@]2(C)Cc1c(C)[nH]c2ccc(Cl)cc12`, for which the GI50 in assay [1] was determined as 18 µM; in assay [2], 17 µM; in assay [3], 12 µM; in assay [4], 14 µM; in assay [5], 15 µM; in assay [6] it was 17 µM.

`COC(=O)[C@@]1(C)CCC=C2[C@@H]1CC[C@@H](C)[C@]2(C)Cc1c(C)[nH]c2ccc(F)cc12`: the 50% growth inhibitory concentration (GI50) in assay [1] was 17 µM; in assay [2] it was 15 µM; in assay [3], 11 µM; in assay [4] it was 12 µM; in assay [5] it was 14 µM; in assay [6], 15 µM.

Consider `COC(=O)[C@@]1(C)CCC=C2[C@@H]1CC[C@@H](C)[C@]2(C)Cc1c(C)[nH]c2ccc(OC)cc12`, for which the GI50 worked out at 17 µM in assay [1]; 21 µM in assay [2]; 12 µM in assay [3]; 15 µM in assay [4]; 16 µM in assay [5]; 16 µM in assay [6].

For the molecule `Cc1c(C[C@]2(C)C3=CCC[C@](C)(C(=O)O)[C@H]3CC[C@H]2C)c2cc(Cl)ccc2n1C(c1ccccc1)c1ccccc1`, the GI50 worked out at 16 µM in assay [1]; 13 µM in assay [2]; 5.5 µM in assay [3]; 13 µM in assay [4]; 13 µM in assay [5]; 9.1 µM in assay [6].

For `COC(=O)[C@@]1(C)CC[C@@H]2C3=C1CC[C@@H](C)[C@]3(C)Cc1c2[nH]c2ccc(C)cc12`, the GI50 stood at 19 µM in assay [1]; 16 µM in assay [2]; 11 µM in assay [3]; 15 µM in assay [4]; 11 µM in assay [5]; 16 µM in assay [6].

Take `COC(=O)[C@@]1(C)CCC=C2[C@@H]1CC[C@@H](C)[C@]2(C)Cc1c[nH]c2ccccc12`: the concentration for 50% growth inhibition (GI50) in assay [1] stood at 8.7 µM; in assay [2], 4.2 µM; in assay [3], 3.6 µM; in assay [4] it was 7.3 µM; in assay [5] it was 4.5 µM; in assay [6] it was 5 µM.

(Values after ChEMBL document CHEMBL3112463, “Synthesis and biological activity of polyalthenol and pentacyclindole analogues” (2014).)
